Values joined by “and” are separate entries in the source; they are usually repeats but may differ in a detail not shown here. Equal entries are not always repeated.
Columns and labels:
Format in all cases: functional
[1] = test system: Mus musculus; experiment: Effective dose required to inhibit ataxia after intraperitoneal administration in experiment 2; details: ip
Outline: (§1)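 Ataxia in mice after ip dosing: in-house, falling from an inverted wire mesh screen (Swiss-Webster mice); in NINCDS studies, falling from a rotating rod (CF-1 mice, 30% polyethylene glycol vehicle). ED50 was obtained by quantal probit analysis.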

[2] = test system: Mus musculus; experiment: Effective dose against convulsions induced by clonic pentylenetetrazole after intraperitoneal administration in experiment 1; details: ip
Outline: (§2)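 Male CF-1 mice (25-35 g) dosed ip. Pentylenetetrazol 85 mg/kg in 0.9% NaCl was given sc at the dorsal neck, and mice were observed 30 min. An anticonvulsant effect was prevention of all clonic seizures (≥5 s forelimb clonus). ED50 was obtained by quantal probit analysis; NINCDS testing used 30% polyethylene glycol vehicle.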

[3] = test system: Mus musculus; experiment: Effective dose against convulsions induced by clonic pentylenetetrazole after intraperitoneal administration in experiment 2; details: ip; outline: as §2
[4] = test system: Mus musculus; experiment: Effective dose against convulsions induced by maximal electroshock (MES) after intraperitoneal administration in experiment 1; details: ip
Outline: (§3)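 Mice dosed ip and challenged by maximal electroshock, scoring protection from seizures; N = 10 mice per time-course point. ED50 was obtained by quantal probit analysis. Swiss-Webster mice were used in-house; CF-1 mice were used in NINCDS testing, where drug was in 30% polyethylene glycol at 10 mL/kg.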

[5] = test system: Mus musculus; experiment: Effective dose against convulsions induced by maximal electroshock (MES) after intraperitoneal administration in experiment 2; details: ip; outline: as §3
[6] = test system: Mus musculus; experiment: Effective dose required for the inhibition of spontaneous locomotion after intraperitoneal administration in experiment 1; details: ip
[7] = test system: Mus musculus; experiment: Effective dose required to inhibit ataxia after intraperitoneal administration in experiment 1; details: ip; outline: as §1
[8] = Protective index, ratio of ED50 ataxia and ED50 MES
Outline: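 Protective index is the ratio of the ataxia ED50 to the maximal electroshock ED50. Both were ip in mice and derived by quantal probit analysis.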

[9] = test system: Mus musculus; experiment: Lowest dose level at which mice fell off inverted screen during testing 120 min after intraperitoneal dosage
Outline: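 Male Swiss-Webster mice (22-32 g), N = 5 per dose, given 10, 30, 100, 300 mg/kg ip. Tested 120 min after dosing on an inverted wire mesh screen. Value is the lowest dose level at which two or more mice fell off.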

[10] = test system: Mus musculus; experiment: Minimum effective dose at which mice were protected against tonic-extension produced by maximal electroshock during testing 120 min after intraperitoneal dosage; details: ip, 2 h, read-out: MED
Outline: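 Male Swiss-Webster mice (22-32 g), N = 5 per dose; dosed ip at 10, 30, 100, 300 mg/kg. Tested 120 min after dosing for protection against tonic extension from maximal electroshock. Value is the dose level at which two or more mice were protected.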

| Structure (SMILES) | MTC [9] [mg/kg] | minimal effective dose [10] [mg/kg] | also measured |
| --- | --- | --- | --- |
| NC(=O)N1c2ccccc2C=Cc2ccccc21 [CARBAMAZEPINE] |  |  | ED50 [1]: 72 mg/kg; ED50 [2]: > 100 mg/kg; ED50 [3]: > 100 mg/kg; ED50 [4]: 9.8 mg/kg; ED50 [5]: 8.8 mg/kg; ED50 [6]: 50 mg/kg; ED50 [7]: 41 mg/kg; Ratio [8]: 8.2 |
| CCCCSc1cccc(N2CCNCC2)n1 | 100 | 100 |  |
| CCCCCCCc1cccc(N2CCCNCC2)n1 | 100 | 30 |  |
| Cc1cccc(N2CCNCC2)n1.Cl.Cl | 30 | > 300 |  |
| CCCc1cccc(N2CCNCC2)n1.Cl | 3 | 10 |  |
| CCCCCCC(CCCCCC)c1cccc(N2CCNCC2)n1 | 100 | > 300 |  |
| CCCCCCCc1ccnc(N2CCNCC2)c1 | 100 | 30 |  |
| CCCCCCCc1cccc(N2CCOCC2)n1 | >300 | 300 |  |
| Cl.c1cc(CC2CCCCC2)nc(N2CCNCC2)c1 | 100 | 100 |  |
| CCCCCCCc1cccc(N2CCN(C)CC2)n1.Cl | 300 | 30 |  |
| CCCCCCCc1cccc(N2CCNCC2)n1 | 100 | 10 | ED50 [1]: 29 mg/kg; ED50 [3]: 21 mg/kg; ED50 [4]: 8.8 mg/kg; ED50 [5]: 6.4 mg/kg; ED50 [6]: 13 mg/kg; ED50 [7]: 45 mg/kg; Ratio [8]: 5.1 and 4.5 |
| CCCCCCCCCc1cccc(N2CCNCC2)n1 | 30 | 10 | ED50 [1]: 42 mg/kg; ED50 [3]: > 100 mg/kg; ED50 [4]: 5.6 mg/kg; ED50 [5]: 7.8 mg/kg; ED50 [6]: 26 mg/kg; ED50 [7]: 30 mg/kg; Ratio [8]: 5.4 |
| CC(C)(C)c1cccc(N2CCNCC2)n1.Cl | 30 | > 300 |  |
| O=C1NC(=O)C(c2ccccc2)(c2ccccc2)N1 [PHENYTOIN] |  |  | ED50 [1]: 65 mg/kg; ED50 [3]: > 100 mg/kg; ED50 [4]: 8 mg/kg; ED50 [6]: > 65 mg/kg; ED50 [7]: 82 mg/kg |
| CCCCCc1cccc(N2CCNCC2)n1 | 30 | 10 |  |
| CCCCCCCc1cccc(N2CCCCC2)n1 | >300 | > 300 |  |
| CCCCCCCCc1cccc(N2CCNCC2)n1 | 30 | 10 |  |
| CCCCCCc1cccc(N2CCNCC2)n1 | 100 | 10 | ED50 [1]: 46 mg/kg; ED50 [3]: > 100 mg/kg; ED50 [4]: 7.3 mg/kg; ED50 [5]: 16 mg/kg; ED50 [6]: 20 mg/kg; ED50 [7]: 22 mg/kg; Ratio [8]: 3 and 2.9 |
| c1ccc(CCc2cccc(N3CCNCC3)n2)cc1 | 100 | > 300 |  |
| CCCCCCCCCCc1cccc(N2CCNCC2)n1 | 100 | 30 |  |
| CC(C)c1cccc(N2CCNCC2)n1.Cl.Cl | 30 | > 300 |  |
| CCCCc1cccc(N2CCNCC2)n1 | 10 | 30 |  |

Reference: ChEMBL document CHEMBL1124485, “6-Alkyl-N,N-disubstituted-2-pyridinamines as anticonvulsant agents” (1989)
